Laboratory results: ChEMBL document CHEMBL2086393, “Haloenol pyranones and morpholinones as antineoplastic agents of prostate cancer” (Bioorg Med Chem Lett, 2012)
Activity calls are given as the source filed them. No cut-off for these calls is given here.

Columns and labels:
PC-3 [1] = assay: Antineoplastic activity against human PC3 cells after 24 hrs by MTT assay; format: functional, cell-based; conditions: PC-3, 24 h
Method in brief: (§1)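 LNCaP and PC-3 human prostate cancer cells were exposed to compound for 24, 48 or 72 h, and growth was read as the change in MTT staining. IC50 was calculated from 3–5 experiments, each run in duplicate on separate cell passages.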

LNCaP [2] = assay: Antineoplastic activity against human LNCAP cells after 48 hrs by MTT assay; format: functional, cell-based; method in brief: as §1
LNCaP [3] = assay: Antineoplastic activity against human LNCAP cells after 24 hrs by MTT assay; format: functional, cell-based; method in brief: as §1
PC-3 [4] = assay: Antineoplastic activity against human PC3 cells after 48 hrs by MTT assay; format: functional, cell-based; conditions: PC-3, 48 h; method in brief: as §1
PC-3 [5] = assay: Antineoplastic activity against human PC3 cells after 72 hrs by MTT assay; format: functional, cell-based; conditions: PC-3, 72 h; method in brief: as §1
LNCaP [6] = assay: Antineoplastic activity against human LNCAP cells after 72 hrs by MTT assay; format: functional, cell-based; method in brief: as §1
LNCaP [7] = assay: Cell cycle arrest in human LNCAP cells assessed as decrease in S phase cells at 5 uM after 24 hrs by PI-based flow cytometric analysis relative to control; format: functional
Method in brief: (§2)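 LNCaP cells were treated for 24 h at 5 or 10 μM. Cells were stained with propidium iodide and analysed by flow cytometry for the percentages in G1, S and G2/M phases, compared with control.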

LNCaP [8] = assay: Cell cycle arrest in human LNCAP cells assessed as decrease in S phase cells at 10 uM after 24 hrs by PI-based flow cytometric analysis relative to control; format: functional; method in brief: as §2
Rattus norvegicus [9] = species on record: Rattus norvegicus; assay: Inhibition of iPLA2beta in rat kidney cytosol using arachidonoyl thio-phosphatidylcholine as substrate up to 100 uM after 0.5 hrs by spectrophotometry; format: tissue-based
Method in brief: (§3)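 Cytosolic fractions were preincubated with compound at 0–100 μM for 0.5 h. Arachidonoyl thiophosphatidylcholine, a hydrolysable thioester probe of PLA2 activity, was then added to follow enzyme activity.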

LNCaP [10] = assay: Induction of apoptosis in human LNCAP cells at 5 uM after 72 hrs by phase-contrast microscopic analysis; format: functional, cell-based
Method in brief: (§4)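 LNCaP cells were treated at 5 μM for 72 h. Cells were inspected by eye under phase-contrast microscopy for changes in shape and differentiation, death, and signs of apoptosis or necrosis, compared with a DMSO vehicle control.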

LNCaP [11] = assay: Cell cycle arrest in human LNCAP cells assessed as increase in G1 phase cells at 10 uM after 24 hrs by PI-based flow cytometric analysis relative to control; format: functional; method in brief: as §2
LNCaP [12] = assay: Induction of necrosis in human LNCAP cells at 5 uM after 72 hrs by phase-contrast microscopic analysis; format: functional, cell-based; method in brief: as §4
LNCaP [13] = assay: Cell cycle arrest in human LNCAP cells assessed as decrease in G2/M phase cells at 5 uM after 24 hrs by PI-based flow cytometric analysis relative to control; format: functional; method in brief: as §2
LNCaP [14] = assay: Cell cycle arrest in human LNCAP cells assessed as increase in G1 phase cells at 5 uM after 24 hrs by PI-based flow cytometric analysis relative to control; format: functional; method in brief: as §2
Rattus norvegicus [15] = species on record: Rattus norvegicus; assay: Inhibition of iPLA2beta in rat kidney cytosol using arachidonoyl thio-phosphatidylcholine as substrate after 0.5 hrs by spectrophotometry; format: tissue-based; method in brief: as §3
LNCaP [16] = assay: Cytotoxicity against human LNCAP cells assessed as cell death at 5 uM after 72 hrs by phase-contrast microscopic analysis; format: functional, cell-based; method in brief: as §4
LNCaP [17] = assay: Antineoplastic activity against human LNCAP cells at 5 to 13 uM by MTT assay; format: functional, cell-based; conditions: TDE = time-dependent effect; method in brief: as §1
PC-3 [18] = assay: Antineoplastic activity against human PC3 cells at 14 to 34 uM by MTT assay; format: functional, cell-based; conditions: TDE = time-dependent effect; method in brief: as §1
LNCaP [19] = assay: Cytotoxicity against human LNCAP cells assessed as change in cell differentiation at 5 uM after 72 hrs by phase-contrast microscopic analysis; format: functional, cell-based; method in brief: as §4
LNCaP [20] = assay: Cytotoxicity against human LNCAP cells assessed as change in cell shape at 5 uM after 72 hrs by phase-contrast microscopic analysis; format: functional, cell-based; method in brief: as §4

| SMILES | IC50 (PC-3 [1]) | IC50 (LNCaP [2]) | IC50 (LNCaP [3]) | IC50 (PC-3 [4]) | IC50 (PC-3 [5]) | IC50 (LNCaP [6]) | Activity (LNCaP [7]) | Activity (LNCaP [8]) | inhibition (Rattus norvegicus [9]) | Activity (LNCaP [10]) | Activity (LNCaP [11]) | Activity (LNCaP [12]) | Activity (LNCaP [13]) | Activity (LNCaP [14]) | inhibition (Rattus norvegicus [15]) | Activity (LNCaP [16]) | Activity (LNCaP [17]) | Activity (PC-3 [18]) | Activity (LNCaP [19]) | Activity (LNCaP [20]) |
| --- | --- | --- | --- | --- | --- | --- | --- | --- | --- | --- | --- | --- | --- | --- | --- | --- | --- | --- | --- | --- |
| O=C1O/C(=C/Br)CN(Cc2ccccc2)[C@H]1c1ccccc1 | 4 µM | 4 µM | 3 µM | 1 µM | 4 µM | 3 µM | – | – | – | – | – | – | – | – | – | – | – | – | – | – |
| C#CCN1C/C(=C\Br)OC(=O)[C@H]1c1ccccc1 | 8 µM | 6 µM | 6 µM | 6 µM | 3 µM | 3 µM | Active | Active | inactive | Active | Active | Active | Active | Active | – | – | – | – | – | – |
| O=C1O/C(=C/Br)CC[C@H]1c1cccc2ccccc12 | – | – | – | – | – | – | – | – | Active | – | – | – | – | – | – | – | – | – | – | – |
| C#CCN1C/C(=C\Br)OC(=O)[C@@H]1c1ccccc1 | 15 µM | 3 µM | 8 µM | 13 µM | 5 µM | 3 µM | Active | Active | Active | – | Active | – | Active | Active | – | – | – | – | – | – |
| O=C1CCC/C(=C\Br)O1 | 19 µM | 5 µM | 10 µM | 23 µM | 14 µM | 5 µM | – | – | – | – | – | – | – | – | – | – | – | – | – | – |
| C#CCN1C/C(=C\Br)OC(=O)[C@@H]1Cc1ccccc1 | 33 µM | 26 µM | 41 µM | 57 µM | 39 µM | 32 µM | – | – | – | – | – | – | – | – | – | – | – | – | – | – |
| O=C1O/C(=C/Br)CCC1c1cccc2ccccc12 (racemic) [BROMOENOL LACTONE] | 34 µM | 5 µM | 13 µM | 26 µM | 14 µM | 9 µM | Active | Active | – | – | Active | – | Active | Active | Dose-dependent effect | inactive | tde | tde | inactive | inactive |
| O=C1CCC/C(=C\I)O1 | 32 µM | 5 µM | 9 µM | 15 µM | 16 µM | 7 µM | – | – | – | – | – | – | – | – | – | – | – | – | – | – |
| C#CCN1CC(=O)O/C(=C/Br)C1 | 13 µM | 29 µM | 25 µM | 10 µM | 7 µM | 28 µM | – | – | – | – | – | – | – | – | – | – | – | – | – | – |
| C#CCN1C/C(=C\I)OC(=O)[C@@H]1c1ccccc1 | 21 µM | 23 µM | 26 µM | 21 µM | 25 µM | 20 µM | – | – | – | – | – | – | – | – | – | – | – | – | – | – |
| O=C1O/C(=C/Br)CCC1c1ccccc1 (racemic) | 27 µM | 5 µM | 31 µM | 10 µM | 6 µM | 4 µM | Active | Active | – | – | Active | – | Active | Active | Dose-dependent effect | inactive | – | – | inactive | inactive |
